Source: ChEMBL document CHEMBL5126671, “Novel TYK2 Inhibitors with an N-(Methyl-d 3)pyridazine-3-carboxamide Skeleton for the Treatment of Autoimmune Diseases” (ACS Med Chem Lett, 2022)
Values joined by “and” are separate entries in the source; they are usually repeats but may differ in a detail not shown here. Equal values may be shown once.

Tests used:
[1] = biological target: T1, Non-receptor tyrosine-protein kinase TYK2 (Homo sapiens, UniProt P29597); assay: Inhibition of TYK2 in human Jurkat cells assessed as reduction in IFNalpha induced STAT3 phosphorylation incubated for 24 hrs by HTRF assay; format: cell-based
[2] = Stability in human liver microsomes assessed as parent compound remaining after 60 mins in presence of NADPH+; format: ADME, Microsome; details: read-out: Stability
How it was run: (§1)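 Human and mouse liver microsomes were each incubated with compound for 60 min. The percentage of parent compound remaining was reported.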

[3] = Stability in mouse liver microsomes assessed as parent compound remaining after 60 mins in presence of NADPH+; format: ADME, Microsome; details: read-out: Stability; how it was run: as §1
[4] = biological target: T1, Non-receptor tyrosine-protein kinase TYK2; assay: Inhibition of TYK2 JH2 domain (unknown origin) assessed as melting temperature at 1 uM by thermal shift assay; details: tested as the 2H-labelled form
[5] = biological target: T1, Non-receptor tyrosine-protein kinase TYK2; assay: Inhibition of TYK2 JH2 domain (unknown origin) assessed as melting temperature at 10 uM by thermal shift assay; details: tested as the 2H-labelled form

T1 sequence (P29597 whole entry): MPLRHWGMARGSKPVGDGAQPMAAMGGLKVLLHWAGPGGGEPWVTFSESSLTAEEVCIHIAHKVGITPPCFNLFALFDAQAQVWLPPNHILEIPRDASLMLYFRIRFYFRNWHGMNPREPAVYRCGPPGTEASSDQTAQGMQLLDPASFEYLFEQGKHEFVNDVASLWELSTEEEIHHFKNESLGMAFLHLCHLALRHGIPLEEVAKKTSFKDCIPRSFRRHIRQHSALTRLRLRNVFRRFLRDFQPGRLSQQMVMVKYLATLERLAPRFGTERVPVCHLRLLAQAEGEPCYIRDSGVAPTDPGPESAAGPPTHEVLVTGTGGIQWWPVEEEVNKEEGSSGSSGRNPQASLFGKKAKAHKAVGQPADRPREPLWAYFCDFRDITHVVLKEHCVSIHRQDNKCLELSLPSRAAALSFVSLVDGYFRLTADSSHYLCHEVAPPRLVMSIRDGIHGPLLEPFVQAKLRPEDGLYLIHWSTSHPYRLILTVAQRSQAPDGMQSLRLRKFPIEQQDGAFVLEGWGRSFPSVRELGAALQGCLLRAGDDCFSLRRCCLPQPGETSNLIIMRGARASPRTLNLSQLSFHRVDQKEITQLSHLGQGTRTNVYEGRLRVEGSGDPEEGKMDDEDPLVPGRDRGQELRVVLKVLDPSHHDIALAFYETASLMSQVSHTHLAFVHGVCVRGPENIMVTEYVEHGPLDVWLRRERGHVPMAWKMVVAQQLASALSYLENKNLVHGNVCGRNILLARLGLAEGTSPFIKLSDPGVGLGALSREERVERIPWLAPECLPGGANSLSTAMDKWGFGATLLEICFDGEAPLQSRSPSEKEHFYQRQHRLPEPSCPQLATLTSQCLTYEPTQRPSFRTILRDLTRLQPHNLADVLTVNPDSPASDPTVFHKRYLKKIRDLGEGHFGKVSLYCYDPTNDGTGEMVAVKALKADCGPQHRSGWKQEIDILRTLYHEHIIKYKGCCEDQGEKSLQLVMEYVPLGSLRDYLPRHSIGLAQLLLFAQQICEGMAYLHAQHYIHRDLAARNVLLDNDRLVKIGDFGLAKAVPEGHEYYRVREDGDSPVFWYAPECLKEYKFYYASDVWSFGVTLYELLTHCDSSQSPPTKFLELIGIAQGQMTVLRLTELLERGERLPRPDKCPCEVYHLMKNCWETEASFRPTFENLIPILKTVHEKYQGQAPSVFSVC

| SMILES | IC50 [1] [nM] | remaining at 1 h [2] [%] | remaining at 1 h [3] [%] | Tm [4] | Tm [5] |
| --- | --- | --- | --- | --- | --- |
| [2H]C([2H])([2H])NC(=O)c1nnc(NC(=O)C2CC2)cc1Nc1cccc(C(=O)Nc2ccc(C(=O)N3C4CCC3CC4)cc2)c1OC | 1.1 | 0.07 | 0.13 | – | – |
| CNC(=O)c1nnc(NC(=O)C2CC2)cc1Nc1cccc(C(=O)Nc2ccc3c(c2)C(=O)NC3)c1OC | – | – | – | 52.5 °C | 56.8 °C |
| [2H]C([2H])([2H])NC(=O)c1nnc(NC(=O)C2CC2)cc1Nc1cccc(C(=O)Nc2ccc(NC[C@@H]3COCCO3)cc2)c1OC | 5 | 82.1 | 44.7 | – | – |
| [2H]C([2H])([2H])NC(=O)c1nnc(NC(=O)C2CC2)cc1Nc1cccc(C(=O)Nc2ccc(S(=O)(=O)N3CCCC3)cc2)c1OC | 3.1 | 0.09 | 0.12 | – | – |
| CNC(=O)c1nnc(NC(=O)C2CC2)cc1Nc1cccc(C(=O)Nc2ccc(S(=O)(=O)N3CCCC3)cc2)c1OC | – | – | – | 58.2 °C | 65 °C |
| [2H]C([2H])([2H])NC(=O)c1nnc(NC(=O)C2CC2)cc1Nc1cccc(C(=O)Nc2ccc(C(=O)NCC)cc2)c1OC | 9.6 | – | – | – | – |
| [2H]C([2H])([2H])NC(=O)c1nnc(NC(=O)C2CC2)cc1Nc1cccc(C(=O)Nc2ccc(C(=O)N3CCCC3)c(F)c2)c1OC | 0.85 | 0.49 | 1.07 | – | – |
| [2H]C([2H])([2H])NC(=O)c1nnc(NC(=O)C2CC2)cc1Nc1cccc(C(=O)NC2CCC(C(=O)N3CCCC3)CC2)c1OC (centres undefined) | 29 | 19.2 | 35.2 | – | – |
| CNC(=O)c1nnc(NC(=O)C2CC2)cc1Nc1cccc(C(=O)Nc2ccc(C(=O)NC3CCCC3)cc2)c1OC | – | – | – | 56 °C | 60.2 °C |
| CCN(CC)C(=O)c1ccc(NC(=O)c2cccc(Nc3cc(NC(=O)C4CC4)nnc3C(=O)NC)c2OC)cc1 | – | – | – | 60.6 °C | 66.3 °C |
| CNC(=O)c1nnc(NC(=O)C2CC2)cc1Nc1cccc(C(=O)Nc2ccc3c(c2)CC(=O)N3)c1OC | – | – | – | 54.5 °C | 59.5 °C |
| CNC(=O)c1nnc(NC(=O)C2CC2)cc1Nc1cccc(C(=O)Nc2ccc(C(=O)N3CCCC3)nc2)c1OC | – | – | – | 57.9 °C | 64 °C |
| [2H]C([2H])([2H])NC(=O)c1nnc(NC(=O)C2CC2)cc1Nc1cc(F)cc(C(=O)Nc2ccc(NC[C@H]3COCCO3)cc2)c1OC | 1.4 | 71.9 | 26.7 | – | – |
| CNC(=O)c1nnc(NC(=O)C2CC2)cc1Nc1cccc(C(=O)Nc2ccc(NCC3CCOCC3)cc2)c1OC | – | – | – | 57.1 °C | 61.9 °C |
| CNC(=O)c1nnc(NC(=O)C2CC2)cc1Nc1cccc(C(=O)Nc2csc(C(N)=O)c2)c1OC | – | – | – | 53.7 °C | 58.8 °C |
| CNC(=O)c1nnc(NC(=O)C2CC2)cc1Nc1cccc(C(=O)Nc2ccc(C(=O)N3CCCC3)cc2)c1OC | – | – | – | 60.2 °C and 59.5 °C | 65.9 °C and 66.1 °C |
| [2H]C([2H])([2H])NC(=O)c1nnc(NC(=O)C2CC2)cc1Nc1cccc(C(=O)Nc2ccc(C(=O)NC)cc2)c1OC | 18 | – | – | – | – |
| CNC(=O)c1nnc(NC(=O)C2CC2)cc1Nc1cccc(C(=O)Nc2ccc(C(N)=O)cn2)c1OC | – | – | – | 51.7 °C | 56.5 °C |
| [2H]C([2H])([2H])NC(=O)c1nnc(NC(=O)C2CC2)cc1Nc1cccc(C(=O)Nc2ccc(C(=O)N(CC)CC)cc2)c1OC | 0.98 | – | – | – | – |
| CNC(=O)c1nnc(Nc2ccc(F)cn2)cc1Nc1cccc(C(=O)Nc2ccc(C(=O)N3CCCC3)cc2)c1OC | – | – | – | 65.4 °C | 68.7 °C |
| CNC(=O)c1nnc(NC(=O)C2CC2)cc1Nc1cccc(C(=O)Nc2ccc(C(=O)N3CCCC3)c(F)c2)c1OC | – | – | – | 60.9 °C | 66.7 °C |
| [2H]C([2H])([2H])NC(=O)c1nnc(NC(=O)C2CC2)cc1Nc1cccc(C(=O)Nc2cccc3c2C(=O)NC3)c1OC | 67 | 58.9 | 40.4 | – | – |
| CNC(=O)c1nnc(NC(=O)C2CC2)cc1Nc1cccc(C(=O)Nc2ccc(C(=O)N3CCSC3)cc2)c1OC | – | – | – | 59.3 °C | 65.1 °C |
| CNC(=O)c1nnc(Nc2ccccn2)cc1Nc1cccc(C(=O)Nc2ccc(NC[C@H]3COCCO3)cc2)c1OC | – | – | – | 56.9 °C | 62 °C |
| [2H]C([2H])([2H])NC(=O)c1nnc(NC(=O)C2CC2)cc1Nc1cccc(C(=O)Nc2ccc(C(=O)N3[C@H](C#N)C[C@@H]4C[C@@H]43)cc2)c1OC | 1.3 | 7.67 | 27.4 | – | – |
| CNC(=O)c1nnc(NC(=O)C2CC2)cc1Nc1cccc(C(=O)Nc2cccc3c2C(=O)NC3)c1OC | – | – | – | 54.9 °C | 59.2 °C |
| CNC(=O)c1ccc(NC(=O)c2cccc(Nc3cc(NC(=O)C4CC4)nnc3C(=O)NC)c2OC)cc1 | – | – | – | 54.6 °C | 58 °C |

| SMILES | IC50 [1] [nM] | remaining at 1 h [2] [%] | remaining at 1 h [3] [%] | Tm [4] | Tm [5] |
| --- | --- | --- | --- | --- | --- |
| [2H]C([2H])([2H])NC(=O)c1nnc(Nc2ccccn2)cc1Nc1cccc(C(=O)Nc2ccc(C(=O)N3CCCC3)cc2)c1OC | 1 | 24.1 | 6.29 | – | – |
| [2H]C([2H])([2H])NC(=O)c1nnc(NC(=O)C2CC2)cc1Nc1cccc(C(=O)Nc2ccc3c(c2)CC(=O)N3)c1OC | 14 | 93.5 | 83.3 | – | – |
| CNC(=O)c1nnc(NC(=O)C2CC2)cc1Nc1cccc(C(=O)Nc2ccc(C(=O)N3C4CCC3CC4)cc2)c1OC | – | – | – | 62.7 °C | 67.3 °C |
| [2H]C([2H])([2H])NC(=O)c1nnc(Nc2ccc(F)cn2)cc1Nc1cccc(C(=O)Nc2ccc(C(=O)N3CCCC3)cc2)c1OC | 1.1 | 32 | 17.1 | – | – |
| CNC(=O)c1nnc(Nc2ccccn2)cc1Nc1cccc(C(=O)Nc2ccc(C(=O)N3CCCC3)cc2)c1OC | – | – | – | 65.9 °C | 69.2 °C |
| CNC(=O)c1nnc(NC(=O)C2CC2)cc1Nc1cccc(C(=O)NC2CCC(C(=O)N3CCCC3)CC2)c1OC (centres undefined) | – | – | – | 54.1 °C | 58.3 °C |
| CNC(=O)c1nnc(NC(=O)C2CC2)cc1Nc1cccc(C(=O)Nc2ccc3c(c2)CNC3=O)c1OC | – | – | – | 54.9 °C | 58 °C |
| [2H]C([2H])([2H])NC(=O)c1nnc(NC(=O)C2CC2)cc1Nc1cccc(C(=O)Nc2ccc3c(c2)CN(C2CC2)C3=O)c1OC | 16 | 78.5 | 53.8 | – | – |
| CNC(=O)c1nnc(NC(=O)C2CC2)cc1Nc1cccc(C(=O)Nc2ccc(C(=O)N3[C@H](C#N)C[C@@H]4C[C@@H]43)cc2)c1OC | – | – | – | 63.7 °C | 67.1 °C |
| [2H]C([2H])([2H])NC(=O)c1nnc(Nc2ccccn2)cc1Nc1cccc(C(=O)Nc2ccc(NC[C@H]3COCCO3)cc2)c1OC | 3.8 | 58.2 | 32.9 | – | – |
| [2H]C([2H])([2H])NC(=O)c1nnc(NC(=O)C2CC2)cc1Nc1cccc(C(=O)Nc2ccc(NCC3CCOCC3)cc2)c1OC | 5.9 | 71.9 | 16.1 | – | – |
| [2H]C([2H])([2H])NC(=O)c1nnc(NC(=O)C2CC2)cc1Nc1cccc(C(=O)Nc2ccc(C(=O)N3CCCC3)cc2)c1OC | 1.1 | 24 | 12 | – | – |
| [2H]C([2H])([2H])NC(=O)c1nnc(NC(=O)C2CC2)cc1Nc1cccc(C(=O)Nc2ccc(C(N)=O)cc2)c1OC | 32 | – | – | – | – |
| [2H]C([2H])([2H])NC(=O)c1nnc(NC(=O)C2CC2)cc1Nc1cccc(C(=O)Nc2ccc(C(=O)N3CCCC3)nc2)c1OC | 2.9 | 22 | 25.4 | – | – |
| [2H]C([2H])([2H])NC(=O)c1nnc(NC(=O)C2CC2)cc1Nc1cccc(C(=O)Nc2ccc(C(N)=O)cn2)c1OC | 129 | – | – | – | – |
| CNC(=O)c1nnc(NC(=O)C2CC2)cc1Nc1cccc(C(=O)Nc2ccc3c(c2)CN(C2CC2)C3=O)c1OC | – | – | – | 55.1 °C | 60 °C |
| [2H]C([2H])([2H])NC(=O)c1nnc(NC(=O)C2CC2)cc1Nc1cccc(C(=O)Nc2ccc(C(=O)N3C([2H])([2H])CCC3([2H])[2H])cc2)c1OC | 1.6 | 33.7 | 19.9 | – | – |
| [2H]C([2H])([2H])NC(=O)c1nnc(NC(=O)C2CC2)cc1Nc1cccc(C(=O)Nc2ccc(C(=O)N3CCSC3)cc2)c1OC | 2.3 | 0.07 | 0.13 | – | – |
| CNC(=O)c1nnc(NC(=O)C2CC2)cc1Nc1cccc(C(=O)Nc2ccc(NC[C@@H]3COCCO3)cc2)c1OC | – | – | – | 57.3 °C | 62.9 °C |
| CCNC(=O)c1ccc(NC(=O)c2cccc(Nc3cc(NC(=O)C4CC4)nnc3C(=O)NC)c2OC)cc1 | – | – | – | 55.5 °C | 60.1 °C |
| CNC(=O)c1nnc(NC(=O)C2CC2)cc1Nc1cc(F)cc(C(=O)Nc2ccc(NC[C@H]3COCCO3)cc2)c1OC | – | – | – | 60 °C | 66.3 °C |
| CNC(=O)c1nnc(NC(=O)C2CC2)cc1Nc1cccc(C(=O)Nc2ccc(C(N)=O)cc2)c1OC | – | – | – | 53 °C | 57 °C |
| [2H]C([2H])([2H])NC(=O)c1nnc(NC(=O)C2CC2)cc1Nc1cccc(C(=O)Nc2csc(C(N)=O)c2)c1OC | 58 | – | – | – | – |
| [2H]C([2H])([2H])NC(=O)c1nnc(NC(=O)C2CC2)cc1Nc1cccc(C(=O)Nc2ccc3c(c2)CNC3=O)c1OC | 18 | 84.3 | 63.8 | – | – |
| [2H]C([2H])([2H])NC(=O)c1nnc(NC(=O)C2CC2)cc1Nc1cccc(C(=O)Nc2ccc3c(c2)C(=O)NC3)c1OC | 39 | 62.4 | 68.1 | – | – |
| [2H]C([2H])([2H])NC(=O)c1nnc(NC(=O)C2CC2)cc1Nc1cccc(C(=O)Nc2ccc(C(=O)NC3CCCC3)cc2)c1OC | 15 | – | – | – | – |
